Source: PMC4747818 (Journal of controlled release : official journal of the …, 2016)
Where a SMILES comes first, the peptide text is derived from it. [ ]: non-standard residue; d: D form.

Columns and labels:
[1] = test system: M2 macrophages; type: cell-based; conditions: 2 h
[2] = test system: macrophages; assay: M2pep sequence specificity of macrophage toxicity; type: cell-based, murine; conditions: peptides partially dimerized in solution; Fig. S3, linkers Fig. S4
[3] = test system: M1 macrophages; assay: Cell viability during binding study; type: cell-based, murine; conditions: 20 min on ice, PI staining; up to 50 µM; Fig. 1B
In short: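 Bone-marrow cells cultured 7 d in RPMI 1640 with 20% horse serum, 1% antibiotic-antimycotic and 20 ng/mL M-CSF, then activated 2 d with 25 ng/mL IFN-γ plus 100 ng/mL LPS. Cells were plated at 50,000/well and given biotinylated peptide in PBS/1% BSA on ice. After washing they were given streptavidin-FITC for 15 min on ice. Dead cells were scored by PI flow cytometry. Triplicates, three independent experiments.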

Row | Compound | macrophage toxicity [2] | also measured
1 | CC(C)C[C@@H](NC(=O)[C@@H](CCCCN)NC(=O)[C@H](CO)NC(=O)CNC(=O)CNC(=O)CNC(=O)[C@H](Cc1ccc(O)cc1)NC(=O)[C@H](Cc1c[nH]c2ccccc12)NC(=O)[C@H](Cc1c[nH]c2ccccc12)NC(=O)[C@H](CCCCN)NC(=O)[C@@H](NC(=O)CNC(=O)[C@H](Cc1c[nH]c2ccccc12)NC(=O)[C@@H]1CCCN1C(=O)[C@H](CC(=O)O)NC(=O)[C@H](CCC(N)=O)NC(=O)[C@H](CCC(=O)O)NC(=O)[C@@H](N)Cc1ccc(O)cc1)C(C)C)C(=O)N[C@H](C)C(=O)N[C@H](CCCCN)C(=O)N[C@H](CC(C)C)C(=O)N[C@H](C)C(=O)N[C@H](CCCCN)C(=O)N[C@H](CCCCN)C(=O)N[C@H](CC(C)C)C(=O)N[C@H](C)C(=O)N[C@H](CCCCN)C(=O)N[C@H](CC(C)C)C(=O)N[C@H](C)C(=O)N[C@H](CCCCN)C(N)=O [M2pepKLA] (H-YEQDPWGVKWWYGGGS[dK][dL][dA][dK][dL][dA][dK][dK][dL][dA][dK][dL][dA][dK]-NH2) | – | EC50 [1]: 4.29 µM
2 | WEDYQWPVYKGWGGGSKKKC [scrambled M2pepKKKC, reference compound] | toxicity was only observed in the M2pepKKKC-treated samples | –
3 | YEQDPWGVKWWYGGGSKKKBiotin [M2pepBiotin] | – | toxicity to M1 macrophages during binding study [3]: no toxicity to either cell type
4 | YEQDPWGVKWWYGGGSKKKC [M2pepKKKC] | toxicity was only observed in the M2pepKKKC-treated samples | –
